Measured values published in ChEMBL document CHEMBL2203171, “The use of small molecule probes to study spatially separated stimulus-induced signaling pathways” (Bioorg Med Chem Lett, 2012).
Activity calls are given as the source filed them. The rule behind the calls is not given here.

What was measured:
[1] = biological target: MAP kinase p38 (Mus musculus) (UniProt P47811+O08911+Q9WUI1+Q9Z1B7); test: Inhibition of MAPK p38 in C57BL/6 mouse BMDM cells assessed as inhibition of LPS-induced phosphorylation at 50 uM up to 90 mins by Western blot analysis; format: cell-based
[2] = biological target: T1, Inhibitor of nuclear factor kappa-B kinase subunit beta (Mus musculus) (UniProt O88351); test: Inhibition of IKKbeta in C57BL/6 mouse BMDM cells assessed as inhibition of TNFalpha-induced IkappaBalpha phosphorylation at 25 uM by Western blot analysis
T1 sequence (whole entry): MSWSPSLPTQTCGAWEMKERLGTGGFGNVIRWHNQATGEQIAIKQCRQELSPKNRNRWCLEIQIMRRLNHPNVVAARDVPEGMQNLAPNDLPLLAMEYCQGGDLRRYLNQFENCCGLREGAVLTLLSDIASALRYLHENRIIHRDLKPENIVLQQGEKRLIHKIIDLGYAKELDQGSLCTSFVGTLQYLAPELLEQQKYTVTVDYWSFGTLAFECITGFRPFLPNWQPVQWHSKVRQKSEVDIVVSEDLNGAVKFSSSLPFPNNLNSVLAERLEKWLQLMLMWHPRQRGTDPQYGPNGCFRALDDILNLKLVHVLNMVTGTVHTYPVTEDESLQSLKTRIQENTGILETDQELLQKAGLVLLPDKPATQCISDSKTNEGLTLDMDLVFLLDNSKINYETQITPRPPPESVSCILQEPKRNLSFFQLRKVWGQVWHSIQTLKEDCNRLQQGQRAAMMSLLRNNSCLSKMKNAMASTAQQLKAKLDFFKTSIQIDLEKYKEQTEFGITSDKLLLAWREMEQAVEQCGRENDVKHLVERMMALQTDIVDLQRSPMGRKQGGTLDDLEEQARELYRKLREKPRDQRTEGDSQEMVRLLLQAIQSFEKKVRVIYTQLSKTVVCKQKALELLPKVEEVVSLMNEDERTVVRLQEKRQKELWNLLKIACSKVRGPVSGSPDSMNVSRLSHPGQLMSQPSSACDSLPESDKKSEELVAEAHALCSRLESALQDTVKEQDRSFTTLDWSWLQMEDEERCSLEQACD

[3] = biological target: T2, Interleukin-1 receptor type 1 (Mus musculus) (UniProt P13504); test: Inhibition of MyD88 recruitment to IL-1R in C57BL/6 mouse BMDM cells assessed as inhibition of IL1-induced p38 MAPK activity up to 90 mins; format: cell-based
T2 sequence (whole entry): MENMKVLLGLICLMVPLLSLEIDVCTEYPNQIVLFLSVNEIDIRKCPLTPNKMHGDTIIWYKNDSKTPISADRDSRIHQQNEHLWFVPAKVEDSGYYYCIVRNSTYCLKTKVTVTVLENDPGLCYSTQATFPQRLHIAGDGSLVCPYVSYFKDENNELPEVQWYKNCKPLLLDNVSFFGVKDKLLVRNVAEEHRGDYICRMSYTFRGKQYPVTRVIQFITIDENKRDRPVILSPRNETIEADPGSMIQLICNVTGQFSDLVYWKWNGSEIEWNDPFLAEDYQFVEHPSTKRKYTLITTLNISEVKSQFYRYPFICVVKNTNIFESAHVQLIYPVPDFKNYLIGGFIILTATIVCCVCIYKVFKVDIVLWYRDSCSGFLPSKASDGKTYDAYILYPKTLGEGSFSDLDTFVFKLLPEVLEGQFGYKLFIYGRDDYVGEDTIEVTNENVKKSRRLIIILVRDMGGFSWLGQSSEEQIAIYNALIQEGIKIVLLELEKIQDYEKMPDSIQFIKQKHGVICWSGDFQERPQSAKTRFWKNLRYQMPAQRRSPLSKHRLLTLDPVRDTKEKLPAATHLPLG
Outline: (§1)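 Bone marrow macrophages from C57BL/6 mice, grown in 70% growth medium (DMEM, 10% FBS) plus 30% L929-conditioned medium and given fresh medium 12-14 h before stimulation. Stimuli: IL-1 40 ng/ml, HKSA ~10^8 cfu/ml, pI:pC 50 μg/ml or CpG 10 μg/ml, ± compound at 10 μM (final) added from a 200x DMSO stock. IκBα and p38 profiled by immunoblot. Three independent experiments, quantitated and normalized.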

[4] = biological target: T2, Interleukin-1 receptor type 1 (Mus musculus); test: Inhibition of MyD88 recruitment to IL-1R in C57BL/6 mouse BMDM cells assessed as inhibition of IL-1-induced IkappaBalpha phosphorylation up to 90 mins by Western blot analysis; format: cell-based; outline: as §1
[5] = biological target: T1, Inhibitor of nuclear factor kappa-B kinase subunit beta (Mus musculus); test: Inhibition of IKKebta in C57BL/6 mouse BMDM cells assessed as inhibition of LPS-induced IkappaBalpha phosphorylation at 25 uM by Western blot analysis

inhibition [1]: inactive
inhibition [2]: inactive
inhibition [3]: inactive
inhibition [4]: Active
inhibition [5]: Active
Compound: O=C(CCCCCN1C(=O)C=CC1=O)Oc1ccc2cc(C(C(=O)NCc3ccccc3)N(C(=O)Cc3ccc4c(c3)OCO4)C3CC3)ccc2c1 (stereo not given)
